Type in all cases: cell-based
For data set [1], the target named is T1, Transient receptor potential cation channel subfamily M member 2 (Homo sapiens, UniProt O94759). As to the kind of experiment: Inhibition of human TRPM2 expressed in HEK293T cells assessed as suppression of H2O2-induced calcium flux at 1 uM measured after 30 mins by Fluo-3/AM assay. (Calcium assays in cells follow changes in intracellular calcium, usually with a dye or a luminescent sensor.)

In data set [2] the target is T1, Transient receptor potential cation channel subfamily M member 2. Kind of data set: Inhibition of human TRPM2 expressed in HEK293T cells assessed as suppression of H2O2-induced calcium flux at 0.3 uM measured after 30 mins by Fluo-3/AM assay.
Data set [3] shares this target. As to the kind of experiment: Inhibition of human TRPM2 expressed in HEK293T cells assessed as blocked of ADPR-activated current by whole cell patch clamp electrophysiology. Background: Patch clamp records ionic current or voltage across a cell membrane.
For a further data set, the system named is SH-SY5Y. As to the kind of experiment: Cytotoxicity against human SH-SY5Y cells assessed as toxicity at 30 uM incubated for 24 hrs by CCK-8 assay. In outline: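 SH-SY5Y cells were seeded at 2 × 10⁴ per well and grown 12 h at 37 °C. They were then treated with compound (1–30 μM) under normoxic, normal-glucose conditions for 24 h. CCK-8 (10%) was added for 2 h at 37 °C and OD450 read. Viability was taken relative to untreated control after blank subtraction, with three replicate wells.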

Activity calls are given as the source filed them. The calls are words filed in the database; no cut-off is given here.

T1 sequence (O94759 whole entry): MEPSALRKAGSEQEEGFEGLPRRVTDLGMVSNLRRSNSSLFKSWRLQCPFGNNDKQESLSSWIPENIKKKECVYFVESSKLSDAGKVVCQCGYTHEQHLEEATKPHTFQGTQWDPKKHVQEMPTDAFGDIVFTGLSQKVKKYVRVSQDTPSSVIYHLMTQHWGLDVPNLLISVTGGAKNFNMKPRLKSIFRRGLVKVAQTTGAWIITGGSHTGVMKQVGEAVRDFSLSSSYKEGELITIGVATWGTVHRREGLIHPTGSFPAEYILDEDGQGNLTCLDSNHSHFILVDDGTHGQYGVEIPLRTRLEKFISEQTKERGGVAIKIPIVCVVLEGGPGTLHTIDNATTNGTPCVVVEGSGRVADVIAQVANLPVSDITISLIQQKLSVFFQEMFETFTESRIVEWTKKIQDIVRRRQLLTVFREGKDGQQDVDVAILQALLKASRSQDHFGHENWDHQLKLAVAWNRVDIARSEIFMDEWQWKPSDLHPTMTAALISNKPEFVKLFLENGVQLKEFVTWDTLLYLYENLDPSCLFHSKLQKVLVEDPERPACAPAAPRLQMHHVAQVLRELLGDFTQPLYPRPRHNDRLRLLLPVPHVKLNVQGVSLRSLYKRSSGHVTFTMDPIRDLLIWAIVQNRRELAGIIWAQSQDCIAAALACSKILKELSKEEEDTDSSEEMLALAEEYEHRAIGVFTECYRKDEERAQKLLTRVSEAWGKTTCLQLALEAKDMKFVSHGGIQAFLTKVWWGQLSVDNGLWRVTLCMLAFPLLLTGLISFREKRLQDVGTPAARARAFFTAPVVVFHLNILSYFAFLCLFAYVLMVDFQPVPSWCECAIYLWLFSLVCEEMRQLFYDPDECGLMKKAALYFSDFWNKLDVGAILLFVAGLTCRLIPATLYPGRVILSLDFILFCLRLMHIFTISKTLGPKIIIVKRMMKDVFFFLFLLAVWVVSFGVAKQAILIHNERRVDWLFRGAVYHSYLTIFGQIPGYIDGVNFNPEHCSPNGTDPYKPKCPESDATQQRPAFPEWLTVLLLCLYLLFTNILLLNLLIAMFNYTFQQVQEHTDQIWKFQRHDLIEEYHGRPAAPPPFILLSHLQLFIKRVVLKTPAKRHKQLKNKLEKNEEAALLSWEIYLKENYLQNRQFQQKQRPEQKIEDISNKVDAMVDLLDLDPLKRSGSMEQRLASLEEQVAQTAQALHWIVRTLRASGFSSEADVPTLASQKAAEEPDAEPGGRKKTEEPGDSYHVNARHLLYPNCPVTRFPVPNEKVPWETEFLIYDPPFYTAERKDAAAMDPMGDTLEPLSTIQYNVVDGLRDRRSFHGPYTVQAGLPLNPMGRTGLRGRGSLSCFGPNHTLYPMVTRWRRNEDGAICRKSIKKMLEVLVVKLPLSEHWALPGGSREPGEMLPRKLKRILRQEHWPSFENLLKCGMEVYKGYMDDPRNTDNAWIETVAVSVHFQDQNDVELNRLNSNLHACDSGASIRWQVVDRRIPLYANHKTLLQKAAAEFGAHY

Usually inhibition stands for the change of the read-out against control, counted positive when it falls. Consider `O=C(/C=C/c1ccc(-c2ccc(C(F)(F)F)cc2)cc1)Nc1ccccc1C(=O)O`, for which the inhibition in data set [1] was over 45%. The same measure, in the same setting: under `CCCCCc1ccc(/C=C/C(=O)Nc2ccc(Br)cc2C(=O)O)cc1` stands over 45%. Regarding `O=C(/C=C/c1ccc(N2CCOCC2)cc1)Nc1ccccc1C(=O)O`, the inhibition in data set [1] was under 45%. Moreover, the inhibition entry in data set [2] was “inactive”. Broadly, the IC50 is the concentration that gives 50% inhibition. Regarding `Clc1ccc(COC(Cn2ccnc2)c2ccc(Cl)cc2Cl)cc1` (configuration not stated) [ECONAZOLE], the IC50 in data set [3] was 3 µM. In the case of `O=C(/C=C/c1ccc(-c2ccccc2)cc1)Nc1cc(Cl)ccc1C(=O)O`, in data set [1], the inhibition was over 45%. Same read-out and setting: under `Cc1cc(-c2ccccc2)ccc1/C=C/C(=O)Nc1ccccc1C(=O)O` stands over 45%; under `O=C(/C=C/c1ccc(-c2ccccc2F)cc1)Nc1ccccc1C(=O)O`, over 45%. Consider `O=C1CCN(C(=O)/C=C/c2ccc(-c3ccccc3)cc2)c2ccccc21`, for which the inhibition in data set [1] is under 45%.

Take `CCCCCc1ccc(/C=C/C(=O)Nc2c(C)cccc2C(=O)O)cc1`: in data set [1], the inhibition was under 45%. Still for that read-out and setting: under `O=C(/C=C/c1ccc(-c2ccccc2)cc1)Nc1ccc(Cl)cc1C(=O)O` stands over 45%. For the compound `O=C(/C=C/c1ccc(-c2cccnc2)cc1)Nc1ccccc1C(=O)O`, the inhibition in data set [1] is under 45%. In addition, the inhibition result in data set [2] was “inactive”. For the compound `CCc1ccc(/C=C/C(=O)Nc2ccccc2C(=O)O)cc1`, in data set [1], the inhibition is under 45%. In addition, the inhibition entry in data set [2] was “inactive”.

Consider `O=C(/C=C/c1ccc(-c2cccc(F)c2)cc1)Nc1ccccc1C(=O)O`, for which, in data set [3], the IC50 stood at 0.83 µM. Further, the Activity in the data set on SH-SY5Y was under 23.7%. For the same compound, the inhibition in data set [1] was over 45%. Turning to `CCCCCc1ccc(/C=C/C(=O)Nc2cccc(C(=O)O)c2)cc1`, the inhibition in data set [1] is over 45%. Still for that read-out and setting: under `Cc1ccc(C(=O)O)c(NC(=O)/C=C/c2ccc(-c3cccc([N+](=O)[O-])c3)cc2)c1` stands over 45%; under `CCCCCc1ccc(/C=C/C(=O)Nc2cc(Cl)ccc2C(=O)O)cc1`, over 45%. Take `O=C(/C=C/c1ccc(N2CCCCC2)cc1)Nc1ccccc1C(=O)O`: in data set [1], the inhibition is under 45%. For the same compound, the inhibition entry in data set [2] is “inactive”.

Take `CCCCCc1ccc(/C=C/C(=O)Nc2c(C)cc(Cl)cc2C(=O)O)cc1`: the inhibition in data set [1] is under 45%. The same measure, in the same setting: to `Cc1ccc(-c2ccc(/C=C/C(=O)Nc3ccccc3C(=O)O)cc2)cc1` belongs over 45%; to `O=C(/C=C/c1ccc(-c2cccc(Cl)c2)cc1)Nc1ccccc1C(=O)O`, over 45%; to `COc1cccc(-c2ccc(/C=C/C(=O)Nc3ccccc3C(=O)O)cc2)c1`, over 45%. Same read-out and setting: under `CCCCCc1ccc(/C=C/C(=O)c2ccccc2C(=O)O)cc1` stands over 45%.

For the compound `O=C1CCCN(C(=O)/C=C/c2ccc(-c3ccccc3)cc2)c2ccccc21`, the inhibition in data set [1] was under 45%. Same read-out and setting: under `CCCCCc1ccc(/C=C/C(=O)Nc2c(Cl)cccc2C(=O)O)cc1` stands under 45%.

As to `CCCCCc1ccc(/C=C/C(=O)N2CCCC(=O)c3ccccc32)cc1`, the inhibition in data set [1] is under 45%.

On to `O=C(/C=C/c1ccc(-c2ccccc2)cc1)Nc1ccc(F)cc1C(=O)O`, for which the inhibition in data set [1] was over 45%.

`O=C(/C=C/c1ccc(-c2ccc(F)cc2)cc1)Nc1ccccc1C(=O)O`: the inhibition in data set [1] was under 45%. On the same count and under the same terms, to `CCCCCc1ccc(/C=C/c2ccccc2C(=O)O)cc1` belongs under 45%; to `Cc1cc(/C=C/C(=O)Nc2ccccc2C(=O)O)ccc1-c1ccccc1`, over 45%. For the compound `Cc1cccc(-c2ccc(/C=C/C(=O)Nc3ccccc3C(=O)O)cc2)c1`, the inhibition in data set [1] was over 45%. Turning to `CC(C)(C)c1ccc(-c2ccc(/C=C/C(=O)Nc3ccccc3C(=O)O)cc2)cc1`, the inhibition in data set [1] is over 45%. Same read-out and setting: to `CCCCCc1ccc(NC(=O)c2ccccc2C(=O)O)cc1` belongs over 45%. In the case of `CCOc1ccc(/C=C/C(=O)Nc2ccccc2C(=O)O)cc1`, in data set [1], the inhibition is under 45%. Moreover, in data set [2], the inhibition result was “inactive”.

Consider `O=C(/C=C/c1ccc(Cl)cc1)Nc1ccccc1C(=O)O`, for which the inhibition in data set [1] was under 45%. The inhibition result in data set [2] was “inactive”. The like results for `O=C(/C=C/c1ccccc1)Nc1ccccc1C(=O)O` were, in that order, under 45% and “inactive”.

Take `O=C(/C=C/c1ccc(-c2ccccc2)cc1)Nc1ccccc1C(=O)O`: the IC50 in data set [3] was determined as 2.56 µM. Also, the inhibition in data set [1] is over 45%. As for `COc1ccc(-c2ccc(/C=C/C(=O)Nc3ccccc3C(=O)O)cc2)cc1`, the inhibition in data set [1] was over 45%. Still for that read-out and setting: to `O=C(/C=C/c1ccc(-c2cccc(Br)c2)cc1)Nc1ccccc1C(=O)O` belongs over 45%; to `O=C(/C=C/c1ccc(-c2cccc([N+](=O)[O-])c2)cc1)Nc1ccc(Br)cc1C(=O)O`, over 45%. For `CC(C)c1ccc(/C=C/C(=O)Nc2ccccc2C(=O)O)cc1`, the inhibition in data set [1] was under 45%. In data set [2], the inhibition entry was “inactive”. For the compound `CCCCCc1ccc(/C=C/C(=O)Nc2c(C(=O)O)ccc(C)c2C)cc1`, the inhibition in data set [1] was under 45%. Still for that read-out and setting: to `CCCCCc1ccc(/C=C/C(=O)N2CCC(=O)c3ccccc32)cc1` belongs under 45%. Same read-out and setting: to `O=C(/C=C/c1ccc(-c2ccccc2C(F)(F)F)cc1)Nc1ccccc1C(=O)O` belongs over 45%; to `CC(C)c1ccc(-c2ccc(/C=C/C(=O)Nc3ccccc3C(=O)O)cc2)cc1`, over 45%. Regarding `Cc1ccc(/C=C/C(=O)Nc2ccccc2C(=O)O)cc1`, the inhibition in data set [1] is under 45%. Besides, the inhibition entry in data set [2] is “inactive”. `CCCCCc1ccc(/C=C/C(=O)Nc2ccc(C(=O)O)cc2)cc1`: the inhibition in data set [1] is under 45%. Consider `CC(C)NC(=O)c1ccc(/C=C/C(=O)Nc2ccccc2C(=O)O)cc1`, for which, in data set [1], the inhibition is under 45%. The inhibition result in data set [2] is “inactive”.

As for `O=C(/C=C/c1ccc(-c2ccccc2)cc1)N1C(=O)c2ccccc21`, the inhibition in data set [1] is under 45%. For the compound `CCCc1ccc(/C=C/C(=O)Nc2ccccc2C(=O)O)cc1`, the inhibition in data set [1] was under 45%. In addition, in data set [2], the inhibition result is “inactive”. On to `Clc1ccccc1C(c1ccccc1)(c1ccccc1)n1ccnc1` [CLOTRIMAZOLE], for which, in data set [3], the IC50 was determined as 3 µM.

Turning to `CCOC(=O)Cn1nc(-c2ccc(C(F)(F)F)cc2)c2c1CCCCC2`, in data set [3], the IC50 was determined as 0.013 µM.

Regarding `CCCCCc1ccc(C(=O)Nc2ccccc2C(=O)O)cc1`, in data set [1], the inhibition was over 45%. The same measure, in the same setting: to `CCCCCc1ccc(/C=C/C(=O)Nc2cc(F)c(F)cc2C(=O)O)cc1` belongs over 45%. Regarding `CC(C)(C)c1ccc(/C=C/C(=O)Nc2ccccc2C(=O)O)cc1`, the inhibition in data set [1] is under 45%. In addition, the inhibition entry in data set [2] was “inactive”.

Turning to `COc1ccccc1-c1ccc(/C=C/C(=O)Nc2ccccc2C(=O)O)cc1`, the inhibition in data set [1] is over 45%. Same read-out and setting: to `Cc1ccccc1-c1ccc(/C=C/C(=O)Nc2ccccc2C(=O)O)cc1` belongs over 45%; to `CCc1ccc(-c2ccc(/C=C/C(=O)Nc3ccccc3C(=O)O)cc2)cc1`, over 45%.

For the origin of these results see ChEMBL document CHEMBL4834416, “The Discovery of Novel ACA Derivatives as Specific TRPM2 Inhibitors that Reduce Ischemic Injury Both In Vitro and In Vivo” (J Med Chem, 2021).
